Bioassay records: PubChem BioAssay, Johns Hopkins Ion Channel Center
RGS4 inh = inhibitors of human RGS4; P49798; B-score at 10 µM; actives 0.45% (n = 310,000); HEK293 M3R/RGS4 inducible, Fluo-4 calcium flux; stronger effect = higher value; triggered by carbachol at its EC20;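 active = B-score, a plate-corrected calcium signal, over three deviations above library mean, with baseline fluorescence within five deviations of library mean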;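 note: RGS4 expression induced by doxycycline in cells with stable M3 receptor; B-score is computed from the integrated fluorescence ratio over baseline after carbachol; higher B-score means a larger calcium signal and so more RGS4 inhibition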
Target sequence (P49798 whole entry, looked up): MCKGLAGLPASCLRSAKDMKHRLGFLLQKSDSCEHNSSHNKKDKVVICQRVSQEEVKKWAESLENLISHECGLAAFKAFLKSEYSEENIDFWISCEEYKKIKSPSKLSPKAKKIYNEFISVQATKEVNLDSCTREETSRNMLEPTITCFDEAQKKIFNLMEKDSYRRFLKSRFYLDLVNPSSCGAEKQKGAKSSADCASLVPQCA
MrgX1 ag = human MrgX1 receptor agonism, primary screen; actives 0.44% (n = 310,000); Q96LB2; B-score at 10 µM; MrgX1-HEK293 cells, Fluo-4 calcium fluorescence, agonist mode; stronger effect = higher value;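 active = calcium response B-score plate-corrected fluorescence ratio at least 3 library SD, with starting fluorescence B-score inside 5 SD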
Target sequence (Q96LB2 whole entry, looked up): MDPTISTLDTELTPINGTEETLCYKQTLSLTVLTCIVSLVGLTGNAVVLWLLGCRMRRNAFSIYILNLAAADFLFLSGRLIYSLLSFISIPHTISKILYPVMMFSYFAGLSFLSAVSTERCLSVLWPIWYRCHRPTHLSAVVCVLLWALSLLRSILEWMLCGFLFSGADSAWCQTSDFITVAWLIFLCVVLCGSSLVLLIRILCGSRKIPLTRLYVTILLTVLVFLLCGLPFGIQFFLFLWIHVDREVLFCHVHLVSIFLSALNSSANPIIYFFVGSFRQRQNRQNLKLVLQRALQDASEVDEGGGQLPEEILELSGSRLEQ
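Test system: HEK293 cells stably expressing human MrgX1 receptor; amount: 15,000 cells per well; doses: compound delivered in addition one of three; times: overnight plating before 1 h dye loading; detection: Fluo-4 NW calcium-flux fluorescence, kinetic read; read-out basis: B-scored fluorescence response ratio; controls: positive and negative controls per plate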
RGS4 act = potentiators or activators of RGS4. HEK293 M3R/inducible RGS4, carbachol calcium flux Fluo4; stronger effect = lower value. B-score at 10 µM. actives 0.92% (n = 310,000). AID 463111;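 active = B-score of the integrated calcium signal more than 4 SD below the library mean, with starting fluorescence not abnormally high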;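 note: negative B-score means reduced calcium response which marks RGS4 activation or potentiation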
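Material: Inducible-RGS4 HEK293 cells carrying M3 receptor; also added: carbachol at ECmax as muscarinic agonist stimulus; incubation: compound preincubation 20 min at room temperature before agonist; signal: Fluo4-AM (2 µM) calcium-flux fluorescence, kinetic read; measure: integrated calcium ratio converted to B score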
MrgX1 antagonist = human MrgX1 receptor antagonism, primary screen. Q96LB2. MRGX1-HEK293 calcium flux, Fluo-4, BAM8-22 antagonism; stronger effect = lower value. B-score at 10 µM. actives 1.3% (n = 310,000). AID 588676;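 active = calcium-response B-score plate-corrected more than 3 library SD below zero, starting fluorescence within 5 deviations, no agonist response on first addition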;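 note: peak minus trough fluorescence over baseline after final BAM8-22 challenge near maximal dose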
MrgX1 PAM = allosterically activates human MrgX1 receptor signaling | MrgX1-HEK293, Fluo-4 calcium flux, FDSS; stronger effect = higher value | B-score at 10 µM | actives 0.63% (n = 310,000);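 active = plate-corrected calcium response at least 3 library SD above typical, normal starting fluorescence, not activating the receptor alone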;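 note: compound read alongside a low EC10 to EC30 dose of BAM8-22 agonist; peak minus trough fluorescence over baseline measured at the second addition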
MrgX1 antag conf = human MrgX1 receptor antagonism, re-confirmation screen | actives 19% (n = 2,300) | MrgX1-HEK293, BAM8-22 calcium flux, Fluo-4; stronger effect = lower value | remaining BAM8-22 calcium response % of control (stronger effect = lower value), % at 10 µM | shares compounds with MrgX1 antagonist;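 active = remaining agonist calcium response no higher than 100% minus 3 SD of agonist-only control wells, with starting fluorescence near control levels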;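 note: agonist BAM8-22 given at a near maximal EC90 to ECmax level; peak minus minimum fluorescence divided by baseline after agonist addition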
HEK293 Ca flux = counter-screen for MrgX1 antagonists: effect in parental HEK293 cells. shares compounds with MrgX1 antagonist. actives 2% (n = 4,000). fluorescence ratio F(max-min)/F0 at 10 µM. Fluo-4 calcium fluorescence, FDSS;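 active = duplicate-averaged calcium fluorescence ratio at least three times the standard deviation of buffer wells, a nonspecific response in parental cells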
HEK293 Ca counter = MrgX1 allosteric activator counter-screen hit in parental HEK293 cells; shares compounds with MrgX1 antagonist; actives 0.4% (n = 4,000); fluorescence ratio F(max-min)/F0 at 10 µM; parental HEK293 calcium flux, Fluo-4 fluorescence ratio; stronger effect = higher value;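 active = calcium fluorescence ratio, averaged over duplicates, at least 3 SD of the buffer-well ratio, meaning a nonspecific response in receptor-free cells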;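 note: untransfected parental HEK293 lacking MrgX1 used as counterscreen for MrgX1 allosteric activators; fluorescence change taken during the second addition on a kinetic imager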
HEK293 Ca cntr2 = activity in parental HEK293 cells lacking MrgX1 receptor. fluorescence ratio F(max-min)/F0 at 10 µM. actives 8.7% (n = 4,000). shares compounds with MrgX1 antagonist. Fluo-4 calcium fluorescence (FDSS); stronger effect = higher value;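 active = calcium fluorescence ratio at least three times the spread of buffer wells, meaning a non-specific response in parental cells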
A number is an active result; - = inactive; . = no result shown. An excerpt weighted towards active compounds, which were near 3.5% of everything screened.

SMILES	RGS4 inh	MrgX1 ag	RGS4 act	MrgX1 antagonist	MrgX1 PAM	MrgX1 antag conf	HEK293 Ca flux	HEK293 Ca counter	HEK293 Ca cntr2
CCOC(=O)Cc1csc(NC(=O)c2sc3nc4ccc(CC)cc4cc3c2N)n1	-	-	-	-	-	.	.	.	.
Cc1nc(-c2ccc(S(=O)(=O)N3CCN(C4c5ccccc5-c5ccccc54)CC3)s2)cs1	-	-	-	-5.3	-	-	-	-	-
Cc1ccc(Nc2nnc(SCC(=O)c3ccc(Br)s3)s2)c(C)c1	-	-	-	-	-	.	.	.	.
CCOC(=O)C1=C(O)/C(=C\c2sccc2C)N=C1C	-	-	-	-5.2	-	-	-	-	-
COCC(=O)Nc1ncc(S(=O)(=O)c2ccc([N+](=O)[O-])cc2)s1	-	-	-	-	-	.	.	.	.
CCOC(=O)c1sc2nc(NC(=O)C(C)(C)C)sc2c1C	-	-	-	-5.1	-	79%	-	-	-
CCN1CCN(c2ccc(S(=O)(=O)N3CCOCC3)cc2NC(=O)c2ccc(Cl)s2)CC1	-	-	-	-	-	.	.	.	.
COc1ccc(/C=N/NC(=O)c2ccc3c(c2)OCCO3)cc1[N+](=O)[O-]	-	-	-	-	-	.	.	.	.
COC(=O)CS(=O)(=O)c1cc(Br)cc2c1N(C(C)=O)CC2	-	-	-	-5.4	-	-	-	-	65
COc1ccc2nc(-n3c(C)ccc3C)sc2c1	-	-	-	-6	-	-	-	-	-
CCOC(=O)N1CCN(C(=O)CCCn2c(=O)[nH]c3ccccc3c2=O)CC1	-	-	-	-7.44	-	-	-	-	-
N#Cc1c(C(F)(F)F)cc(-c2ccco2)nc1SCc1ccccn1	-	-	-	-4.7	-	-	-	-	-
C=CCN(c1ccccc1Cl)S(=O)(=O)c1cccc(C(=O)NCCc2ccc(OC)cc2)c1	-	-	-	-	-	.	.	.	.
CCCCOc1ccc(/C=C/C(=O)N(CC)CC(=O)Nc2ccc3c(c2)OCCO3)cc1OC	-	-	-	-	-	.	.	.	.
CCOC(=O)C(Cc1cc(C(C)=O)ccc1OC(C)C)C(=O)OCC	-	-	-	-	-	.	.	.	.
CC(C)c1ccc(-c2nc(N3CCCC3)nc3n[nH]c(N)c23)cc1	-	-	-	-5.4	-	-	-	-	-
Cc1ccc(C(CNS(=O)(=O)c2ccc(Cl)cc2)N2CCN(C)CC2)cc1 (stereo not given)	-	-	-	-4.96	-	78.5%	-	-	-
CCN(CC)c1ccc(N=Cc2cc(Br)ccc2O)cc1	-	-	-	-	-	.	.	.	.
COc1ccc(S(=O)CC(=O)Nc2ccc(Cl)cc2Cl)cc1 (stereo not given)	-	-	-	-	-	.	.	.	.
CC1=C(C(=O)OC2CCCC2)C(c2ccc(C)o2)C2=C(CC(c3cccs3)CC2=O)N1 (stereo not given)	-	-	-	-	-	.	.	.	.
COC(=S)Nc1cccc(C(F)(F)F)c1	-	-	-	-	-	.	.	.	.
Cc1ccc(O)c(C(=O)c2cnn(C(=O)COc3ccccc3C#N)c2)c1	-	-	-	-	-	.	.	.	.
CCOc1ccc(S(=O)(=O)Nc2cc(Cl)ccc2O)cc1	-	-	-	-4.6	-	85%	-	-	-
CN1C2CCC1CC(NC(=O)CSCc1ccc(Cl)cc1Cl)C2 (stereo not given)	-	-	-	-	-	.	.	.	.
O=C1CCN(S(=O)(=O)c2ccc(Cl)cc2)CCN1	-	-	-	-4.6	-	84%	-	-	-
